Test results as given in ChEMBL document CHEMBL3272013, “Synthesis and biological evaluation of substituted 2,2'-oxybis(propionic acid) derivatives and related compounds” (1976).
Values joined by “and” are separate entries in the source; they are usually repeats but may differ in a detail not shown here. Equal values may be shown once.

Tests used:
Type in all cases: functional
Rattus norvegicus [1] = experiment: Hypolipidemic activity in albino Wistar Royal Hart rat assessed as change in plasma triglyceride level at 120 mg/kg, po for 3 days
Outline: (§1)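 Male albino Wistar Royal Hart rats (160–180 g) were kept 7 days on drug-free ground Purina Lab Chow, then grouped six per group. Compound was given orally, once daily, for 3 or 6 days. Controls received no compound. Rats were anesthetized with sodium hexobarbital and bled from the carotid artery. Serum (1.0 ml) went into 9.0 ml 2-propanol with zeolite-copper hydroxide/Lloyd reagent, shaken 1 h. Cholesterol and triglyceride were autoanalyzed on the same sample. Change is given as % of control.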

Rattus norvegicus [2] = experiment: Hypolipidemic activity in albino Wistar Royal Hart rat assessed as change in plasma cholesterol level at 120 mg/kg, po for 3 days; outline: as §1
Rattus norvegicus [3] = experiment: Hypolipidemic activity in albino Wistar Royal Hart rat assessed as change in plasma cholesterol level at 60 mg/kg, po for 6 days; outline: as §1
Rattus norvegicus [4] = experiment: Hypolipidemic activity in albino Wistar Royal Hart rat assessed as change in plasma triglyceride level at 60 mg/kg, po for 3 days; outline: as §1
Rattus norvegicus [5] = experiment: Hypolipidemic activity in albino Wistar Royal Hart rat assessed as change in plasma triglyceride level at 250 mg/kg, po for 6 days; outline: as §1
Rattus norvegicus [6] = experiment: Hypolipidemic activity in albino Wistar Royal Hart rat assessed as change in plasma cholesterol level at 250 mg/kg, po for 6 days; outline: as §1
Rattus norvegicus [7] = experiment: Hypolipidemic activity in albino Wistar Royal Hart rat assessed as change in plasma cholesterol level at 120 mg/kg, po for 6 days; outline: as §1
Rattus norvegicus [8] = experiment: Hypolipidemic activity in albino Wistar Royal Hart rat assessed as change in plasma triglyceride level at 120 mg/kg, po for 6 days; outline: as §1
Rattus norvegicus [9] = experiment: Hypolipidemic activity in albino Wistar Royal Hart rat assessed as change in plasma cholesterol level at 60 mg/kg, po for 3 days; conditions: in the assay text read “for 6 days” for “for 3 days”; outline: as §1
Rattus norvegicus [10] = experiment: Hypolipidemic activity in albino Wistar Royal Hart rat assessed as change in plasma triglyceride level at 60 mg/kg, po for 6 days; outline: as §1
Rattus norvegicus [11] = experiment: Hypolipidemic activity in albino Wistar Royal Hart rat assessed as change in plasma triglyceride level at 250 mg/kg, po for 3 days; outline: as §1
Rattus norvegicus [12] = experiment: Hypolipidemic activity in albino Wistar Royal Hart rat assessed as change in plasma cholesterol level at 250 mg/kg, po for 3 days; outline: as §1
Rattus norvegicus [13] = experiment: Hypolipidemic activity in albino Wistar Royal Hart rat assessed as change in plasma triglyceride level at 300 mg/kg, po for 6 days; outline: as §1
Rattus norvegicus [14] = experiment: Hypolipidemic activity in albino Wistar Royal Hart rat assessed as change in plasma cholesterol level at 300 mg/kg, po for 6 days; outline: as §1
Rattus norvegicus [15] = experiment: Hypolipidemic activity in albino Wistar Royal Hart rat assessed as change in plasma cholesterol level at 30 mg/kg, po for 6 days; outline: as §1
Rattus norvegicus [16] = experiment: Hypolipidemic activity in albino Wistar Royal Hart rat assessed as change in plasma triglyceride level at 30 mg/kg, po for 6 days; outline: as §1
[17] = in the assay text read “for 3 days” for “for 6 days”

| SMILES | Activity (Rattus norvegicus [1]) [%] | Activity (Rattus norvegicus [2]) [%] | also measured |
| --- | --- | --- | --- |
| CC1(C)OC(C)(C)C(=O)N(Cc2ccccc2)C1=O | 51 | 35 | – |
| CC(C)(OC(C)(C)C(=O)O)C(=O)O | -32 | 4 | – |
| COC(=O)C(C)(C)OC(C)(C(=O)OC)c1ccccc1 (centres undefined) | -3 | 0 | – |
| CC(C)(OC(C(=O)O)(c1ccccc1)c1ccccc1)C(=O)O | 8 | -11 | – |
| COC(=O)C(C)(C)OC(C)(C(=O)OC)c1ccc(Cl)cc1 (centres undefined) | 9 | 29 | – |
| CC(C)(OC(C(=O)O)(c1ccccc1)c1ccc(Cl)cc1)C(=O)O (centres undefined) | 33 | 6 | – |
| COC(=O)C(C)(C)OC1(C(=O)OC)CCCCC1 | 8 | -8 | – |
| CC(OC1(C(=O)O)CCCCC1)(C(=O)O)c1ccccc1 (centres undefined) | -2 | 28 | – |
| CC(C)(O)C#CC(C)(O)c1ccc(Cl)cc1 (centres undefined) | 6 | 11 | – |
| CC(C)(O)C#CC(O)(c1ccccc1)c1ccc(Cl)cc1 (centres undefined) | 3 | 48 | – |
| CC(C)(O)C#CC(O)(c1ccncc1)c1ccc(Cl)cc1 (centres undefined) | 34 | 30 | – |
| CN1CCC(O)(C#CC(C)(C)O)CC1 | 86 | 20 | – |
| CN1CCC(O)(C#CC2(O)CCN(C)CC2)CC1 | 43 | 19 | – |
| CC1(C)OC(c2ccccc2)(c2ccccc2)/C(=N\O)C1=O | -19 | -6 | – |
| CC1(C)OC(c2ccccc2)(c2ccc(Cl)cc2)/C(=N\O)C1=O (centres undefined) | -29 | -6 | – |
| CC1(C)CN(Cc2ccccc2)CC(C)(C)O1 | 9 | -14 | – |
| CC1(C)OC(C)(C)C(=O)N(Cc2ccc(Cl)cc2)C1=O | 50 | -3 | – |
| CC1(C)CN(Cc2ccc(Cl)cc2)CC(C)(C)O1 | -10 | -3 | – |
| CC1(C)OC(c2ccccc2)(c2ccccc2)C(=O)N(c2ccccc2)C1=O | 8 | -6 | – |
| CC1(C)OC(c2ccccc2)(c2ccccc2)C(=O)N(Cc2ccccc2)C1=O | – | – | Activity (Rattus norvegicus [3]; [17]): -9%; Activity (Rattus norvegicus [4]): -7% |
| CC1(C)CN(Cc2ccccc2)CC(c2ccccc2)(c2ccccc2)O1.Cl | -15 | 0 | – |

| SMILES | Activity (Rattus norvegicus [1]) [%] | Activity (Rattus norvegicus [2]) [%] | also measured |
| --- | --- | --- | --- |
| CC1(C)OC(c2ccccc2)(c2ccccc2)C(=O)N(Cc2ccc(Cl)cc2)C1=O | -16 | -9 | – |
| CC1(C)CN(Cc2ccc(Cl)cc2)CC(c2ccccc2)(c2ccccc2)O1 | -45 | 12 | – |
| CC1(C)OC(c2ccccc2)(c2ccc(Cl)cc2)C(=O)N(Cc2ccccc2)C1=O (centres undefined) | – | – | Activity (Rattus norvegicus [5]): -4%; Activity (Rattus norvegicus [6]): -7% |
| CC(C)(CNCc1ccc(Cl)cc1)OC(C)(C)CNCc1ccc(Cl)cc1.Cl | – | – | Activity (Rattus norvegicus [7]): -15%; Activity (Rattus norvegicus [8]): -64%; Activity (Rattus norvegicus [5]): -77%; Activity (Rattus norvegicus [6]): -7%; Activity (Rattus norvegicus [9]): -25%; Activity (Rattus norvegicus [10]): -9% |
| CN1CCC(O)(/C=C\C(C)(C)O)CC1.Cl | -10 | -4 | – |
| CN1CCC(O)(/C=C\C2(O)CCN(C)CC2)CC1 | – | – | Activity (Rattus norvegicus [11]): -28%; Activity (Rattus norvegicus [12]): -17% |
| O=C(c1ccccc1)N1CCC(O)(/C=C\C2(O)CCN(C(=O)c3ccccc3)CC2)CC1 | 27 | -3 | – |
| CC(=O)N1CCC(O)(/C=C\C(C)(C)O)CC1 | 92 | 21 | – |
| OC1(CCC(O)(c2ccccc2)c2ccccc2)CCCCC1 | 74 | -5 | – |
| CN1CCC(O)(CCC2(O)CCN(C)CC2)CC1 | 29 | -4 | – |
| CC(=O)N1CCC(O)(CCC(C)(C)O)CC1 | -22 | -7 | – |
| CC1(C)C=CC(C)(c2ccccc2)O1 (centres undefined) | 27 | -7 | – |
| CC1(C)C=CC(c2ccccc2)(c2ccc(Cl)cc2)O1 (centres undefined) | – | – | Activity (Rattus norvegicus [3]; [17]): -11%; Activity (Rattus norvegicus [4]): -17% |
| CC1(C)C=CC(c2ccncc2)(c2ccc(Cl)cc2)O1 (centres undefined) | -65 | 32 | – |
| CC(=O)N1CCC2(CC1)CCC(C)(C)O2 | – | – | Activity (Rattus norvegicus [5]): -39%; Activity (Rattus norvegicus [6]): -11% |
| CC1(C)OC(C)(c2ccccc2)C2OC21 (centres undefined) | – | – | Activity (Rattus norvegicus [5]): -6%; Activity (Rattus norvegicus [6]): -11% |
| CC1(C)OC(c2ccncc2)(c2ccc(Cl)cc2)C2OC21 (centres undefined) | – | – | Activity (Rattus norvegicus [3]; 60 mg/kg): -8% and -6% |
| CC1(C)OC(c2ccccc2)(c2ccc(Cl)cc2)C2OC21 (centres undefined) | – | – | Activity (Rattus norvegicus [2]; 120 mg/kg): -11% and -12% |
| CCOC(=O)C(C)(C)Oc1ccc(Cl)cc1 [CLOFIBRATE] | – | – | Activity (Rattus norvegicus [13]): -49%; Activity (Rattus norvegicus [14]): -34% |
| CN1CCC(OC(=O)C(Oc2ccc(Cl)cc2)Oc2ccc(Cl)cc2)CC1 [LIFIBRATE] | – | – | Activity (Rattus norvegicus [15]): -30%; Activity (Rattus norvegicus [16]): -50% |
